Legend:
[1] = Anti convulsant activity administered intra peritoneally to mouse for toxicity at 4 hr with dose of 100 mg/kg; 3/4= No of animals exhibiting toxicity /No of animals tested; format: organism-based; set-up: dose 100 mg/kg; settings: in vivo, ip
[2] = Toxicity after oral administration of 100 mg/kg dose in rats;++++ means 100% animals exhibited toxicity; format: organism-based; set-up: dose 100 mg/kg, route oral; settings: rat, in vivo
Procedure, shortened: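 Rats dosed orally with compound dissolved or suspended in 0.5% methylcellulose (0.04 mL per 10 g body weight). Anticonvulsant protection (MES or scMet) and toxicity scored at 15 min, 30 min, 1 h, 2 h and 4 h after dosing. Graded in steps of 25% of animals protected or showing toxicity.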

[3] = Anti convulsant activity administered intra peritoneally to mouse for toxicity at 4 hr with dose of 30 mg/kg; 0/2= No of animals exhibiting toxicity /No of animals tested; format: organism-based; set-up: dose 30 mg/kg; settings: in vivo, ip
[4] = Anti convulsant activity administered intra peritoneally to mouse for toxicity at 4 hr with dose of 300 mg/kg; 2/2= No of animals exhibiting toxicity /No of animals tested; format: organism-based; set-up: dose 300 mg/kg; settings: in vivo, ip
[5] = Anti convulsant activity administered intra peritoneally to mouse for toxicity at 0.5 hr with dose of 30 mg/kg; 0/4= No of animals exhibiting toxicity /No of animals tested; format: organism-based; set-up: dose 30 mg/kg; settings: in vivo, ip
[6] = Anti convulsant activity administered intra peritoneally to mouse for toxicity at 0.5 hr with dose of 100 mg/kg; 0/8= No of animals exhibiting toxicity /No of animals tested; format: organism-based; set-up: dose 100 mg/kg; settings: in vivo, ip
[7] = Anti convulsant activity administered intra peritoneally to mouse for subcutaneous metrazol test at 4 hr with dose of 300 mg/kg; 4/4= No of animals protected /No of animals tested; format: ADME, organism-based; set-up: dose 300 mg/kg
Mus musculus [8] = assay: Anti convulsant activity administered intra peritoneally to mouse at maximal electroshock test at 4 hr after the drug administered with dose of 30 mg/kg; 0/1= No of animals protected /No of animals tested; format: functional
Mus musculus [9] = assay: Anti convulsant activity administered intra peritoneally to mouse at maximal electroshock test at 4 hr after the drug administered with dose of 100 mg/kg; 3/3= No of animals protected /No of animals tested; format: functional
Mus musculus [10] = assay: Anti convulsant activity administered intra peritoneally to mouse at maximal electroshock test at 4 hr after the drug administered with dose of 300 mg/kg; 1/1= No of animals protected /No of animals tested; format: functional
Rattus norvegicus [11] = assay: Anticonvulsant activity after oral administration of 30 mg/kg dose after 1 hr in rats;+ means 25% animals protected; format: functional, organism-based; set-up: dose 30 mg/kg
Procedure, shortened: (§1)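 Oral dosing of rats at a single dose, compound dissolved or suspended in 0.5% methylcellulose. Protection in the MES or scMet test checked 15 min, 30 min, 1 h, 2 h and 4 h after dosing. Scored as 25/50/75/100% of animals protected (+ to ++++), – for none.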

Mus musculus [12] = assay: Anti convulsant activity administered intra peritoneally to mouse at maximal electroshock test at 0.5 h after the drug administered with dose of 30 mg/kg; 0/1= No of animals protected /No of animals tested; format: functional
Mus musculus [13] = assay: Anti convulsant activity administered intra peritoneally to mouse for subcutaneous metrazol test at 4 hr after the drug administered with dose of 30 mg/kg; 0/1= No of animals protected /No of animals tested; format: functional; settings: route intraperitoneal
Mus musculus [14] = assay: Anti convulsant activity administered intra peritoneally to mouse at maximal electroshock test at 0.5 hr after the drug administered with dose of 100 mg/kg; 2/3= No of animals protected /No of animals tested; format: functional
Mus musculus [15] = assay: Anti convulsant activity administered intra peritoneally to mouse at maximal electroshock test at 0.5 hr after the drug administered with dose of 300 mg/kg; 1/1= No of animals protected /No of animals tested; format: functional
Mus musculus [16] = assay: Anti convulsant activity administered intra peritoneally to mouse for subcutaneous metrazol test at 4 hr after the drug administered with dose of 100 mg/kg; 0/1= No of animals protected /No of animals tested; format: functional
Rattus norvegicus [17] = assay: Anticonvulsant activity after oral administration of 30 mg/kg dose after 2 hr in rats; +means 25% of the animal is protected; format: functional, organism-based; set-up: dose 30 mg/kg; procedure, shortened: as §1
Rattus norvegicus [18] = assay: Anticonvulsant activity after oral administration of 100 mg/kg dose after 30 min in rats; ++ means 50% animals protected; format: functional, organism-based; set-up: dose 100 mg/kg; procedure, shortened: as §1
Rattus norvegicus [19] = assay: Anticonvulsant activity after oral administration of 30 mg/kg dose after 15 min in rats; + means 25% of the animal protected; format: functional, organism-based; set-up: dose 30 mg/kg; procedure, shortened: as §1
Mus musculus [20] = assay: Anti convulsant activity administered intra peritoneally to mouse for subcutaneous metrazol test at 4 hr with dose of 300 mg/kg; 0/1= No of animals protected /No of animals tested; format: functional
Mus musculus [21] = assay: Anti convulsant activity administered intra peritoneally to mouse for subcutaneous metrazol test at 0.5 hr with dose of 30 mg/kg; 0/1= No of animals protected /No of animals tested; format: functional
Mus musculus [22] = assay: Anti convulsant activity administered intra peritoneally to mouse for subcutaneous metrazol test at 0.5 hr with dose of 100 mg/kg; 0/1= No of animals protected /No of animals tested; format: functional
Mus musculus [23] = assay: Anti convulsant activity administered intra peritoneally to mouse for subcutaneous metrazol test at 0.5 h with dose of 300 mg/kg; 0/1= No of animals protected /No of animals tested; format: functional
Rattus norvegicus [24] = assay: Anticonvulsant activity after oral administration of 100 mg/kg dose after 2 hr in rats; ++means 50% of the animals protected; format: functional, organism-based; set-up: dose 100 mg/kg; procedure, shortened: as §1
[25] = Anticonvulsant activity administered orally to rat for toxicity; settings: in vivo, po
Rattus norvegicus [26] = assay: Anticonvulsant activity administered orally to rat at subcutaneous metrazol test; format: functional
Mus musculus [27] = assay: Anticonvulsant activity administered intra peritoneally to mouse at subcutaneous metrazol test; format: functional; settings: sc
Rattus norvegicus [28] = assay: Anticonvulsant activity administered orally to rat at maximal electro shock test; the interval in parenthesis stands for 95% confidence interval; format: functional; settings: po
Rattus norvegicus [29] = assay: Anticonvulsant activity administered orally to rat for the protective index of toxicity by maximal electroshock test; T D50/ED50; format: functional
Rattus norvegicus [30] = assay: Anticonvulsant activity administered orally to rat for protective index of subcutaneous metrazol test; format: functional
Mus musculus [31] = assay: Anticonvulsant activity administered intra peritoneally to mouse at maximal electro shock test; the interval in parenthesis stands for 95% confidence interval; format: functional
Mus musculus [32] = assay: Anticonvulsant activity administered intra peritoneally to mouse for protective index of subcutaneous metrazol test; format: functional
Mus musculus [33] = assay: Anticonvulsant activity administered intra peritoneally to mouse for the protective index of toxicity by maximal electroshock test; T D50/ED50; format: functional
[34] = Anti convulsant activity administered intra peritoneally to mouse for toxicity at 4 hr with dose of 300 mg/kg; 0/2= No of animals exhibiting toxicity /No of animals tested; format: organism-based; set-up: dose 300 mg/kg; settings: in vivo, ip
[35] = Anti convulsant activity administered intra peritoneally to mouse for toxicity at 4 hr with dose of 100 mg/kg; 0/4= No of animals exhibiting toxicity /No of animals tested; format: organism-based; set-up: dose 100 mg/kg; settings: in vivo, ip
[36] = Anti convulsant activity administered intra peritoneally to mouse for toxicity at 0.5 hr with dose of 100 mg/kg; 1/8= No of animals exhibiting toxicity /No of animals tested; format: organism-based; set-up: dose 100 mg/kg; settings: in vivo, ip
Mus musculus [37] = assay: Anti convulsant activity administered intra peritoneally to mouse at maximal electroshock test at 4 hr after the drug administered with dose of 100 mg/kg; 0/3= No of animals protected /No of animals tested; format: functional
Rattus norvegicus [38] = assay: Anticonvulsant activity after oral administration of 80 mg/kg dose after 1 hr in rats;+means 25% animals protected; format: functional, organism-based; set-up: dose 80 mg/kg
Procedure, shortened: (§2)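 Maximal electroshock test in rats after oral dosing in 0.5% methylcellulose (0.04 mL per 10 g body weight). Protection read at 15 min, 30 min, 1 h, 2 h and 4 h after dosing. Graded as the percentage of animals protected, in steps of 25%.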

Mus musculus [39] = assay: Anti convulsant activity administered intra peritoneally to mouse at maximal electroshock test at 0.5 h after the drug administered with dose of 100 mg/kg; 1/3= No of animals protected /No of animals tested; format: functional
Rattus norvegicus [40] = assay: Anticonvulsant activity after oral administration of 80 mg/kg dose after 4 hr in rats;+ means 25% of the animals protected; format: functional, organism-based; set-up: dose 80 mg/kg; procedure, shortened: as §2
Rattus norvegicus [41] = assay: Anticonvulsant activity after oral administration of 80 mg/kg dose after 2 hr in rats; + means 25% of the animal is protected; format: functional, organism-based; set-up: dose 80 mg/kg; procedure, shortened: as §2
Rattus norvegicus [42] = assay: Anticonvulsant activity after oral administration of 80 mg/kg dose after 15 min in rats; + means 25% of the animal protected; format: functional, organism-based; set-up: dose 80 mg/kg; procedure, shortened: as §2
[43] = Anti convulsant activity administered intra peritoneally to mouse for subcutaneous metrazol test at 4 hr with dose of 300 mg/kg; 3/4= No of animals protected /No of animals tested; format: ADME, organism-based; set-up: dose 300 mg/kg
[44] = Anticonvulsant activity administered intra peritoneally to mouse for toxicity; settings: in vivo, ip
Rattus norvegicus [45] = assay: Anticonvulsant activity administered orally to rat for the protective index of toxicity by maximal electroshock test; TD50/ED50; format: functional

Row | Structure (SMILES) | Toxicity [3] | Toxicity [5] | Activity (Mus musculus [8]) | Activity (Mus musculus [10]) | Activity (Mus musculus [12]) | Activity (Mus musculus [13]) | Activity (Mus musculus [15]) | Activity (Mus musculus [16]) | Activity (Mus musculus [20]) | Activity (Mus musculus [21]) | Activity (Mus musculus [22]) | Activity (Mus musculus [23]) | Activity (Rattus norvegicus [30]) | Activity (Mus musculus [32]) | Ratio (Mus musculus [33]) | also measured
1 | CC1(C)C(C(=O)NC(N)=S)C1(C)C | 0 | 0 | 0 | 1 | 0 | 0 | 1 | 0 | 0 | 0 | 0 | 0 | – | – | – | Toxicity [1]: 3; Toxicity [2]: 100% animals exhibited toxicity; Toxicity [4]: 2; Toxicity [6]: 0; Toxicity [7]: 4; Activity (Mus musculus [9]): 3; Activity (Rattus norvegicus [11]): 25% animals protected; Activity (Mus musculus [14]): 2; Activity (Rattus norvegicus [17]): 25% animals protected; Activity (Rattus norvegicus [18]): 25% animals protected; Activity (Rattus norvegicus [19]): 25% animals protected; Anticonvulsant Activity (Rattus norvegicus [24]): 50% of the animals protected
2 | CC1(C)C(C(=O)NCC(N)=O)C1(C)C | – | – | – | – | – | – | – | – | – | – | – | – | -2 | 2.3 | 1.5 | TD50 [25]: > 500 mg/kg; ED50 (Rattus norvegicus [26]): > 250 mg/kg; ED50 (Mus musculus [27]): 115 mg/kg; ED50 (Rattus norvegicus [28]): 82 mg/kg; Activity (Rattus norvegicus [29]): >6.1; ED50 (Mus musculus [31]): 173 mg/kg
3 | CNC(=O)N(C)C(=O)C1C(C)(C)C1(C)C | 0 | 0 | 0 | 1 | 0 | 0 | 1 | 0 | 0 | 0 | 0 | 0 | – | – | – | Toxicity [34]: 0; Toxicity [35]: 0; Toxicity [36]: 1; Activity (Mus musculus [37]): 0; Activity (Rattus norvegicus [38]): 25% animals protected; Activity (Mus musculus [39]): 1; Activity (Rattus norvegicus [40]): 25% animals protected; Activity (Rattus norvegicus [41]): 25% animals protected; Activity (Rattus norvegicus [42]): 25% animals protected; Toxicity [43]: 3
4 | CNC(=O)C1C(C)(C)C1(C)C | – | – | – | – | – | – | – | – | – | – | – | – | 3.6 | 3.9 | 1.6 | TD50 [44]: 153 mg/kg; Ratio (Rattus norvegicus [45]): 2

Reference: ChEMBL document CHEMBL1138683 (J Med Chem, 2004)
